# Only some compounds are listed: those with a hit (about 1.4% of all), similar ones and a draw of the others.
# HTRA1 inh: HTRA1 serine protease inhibitors, primary screen, biochemical, fluorescence polarization, HTS | recombinant HTRA1, FP-rhodamine activity-based probe | 340,000 compounds, 0.5% hits | AID 504803, 2011 | inhibition, % at 5.96 µM; in the data active means inhibition above about 36%
# Target sequence (Q92743 whole entry, looked up): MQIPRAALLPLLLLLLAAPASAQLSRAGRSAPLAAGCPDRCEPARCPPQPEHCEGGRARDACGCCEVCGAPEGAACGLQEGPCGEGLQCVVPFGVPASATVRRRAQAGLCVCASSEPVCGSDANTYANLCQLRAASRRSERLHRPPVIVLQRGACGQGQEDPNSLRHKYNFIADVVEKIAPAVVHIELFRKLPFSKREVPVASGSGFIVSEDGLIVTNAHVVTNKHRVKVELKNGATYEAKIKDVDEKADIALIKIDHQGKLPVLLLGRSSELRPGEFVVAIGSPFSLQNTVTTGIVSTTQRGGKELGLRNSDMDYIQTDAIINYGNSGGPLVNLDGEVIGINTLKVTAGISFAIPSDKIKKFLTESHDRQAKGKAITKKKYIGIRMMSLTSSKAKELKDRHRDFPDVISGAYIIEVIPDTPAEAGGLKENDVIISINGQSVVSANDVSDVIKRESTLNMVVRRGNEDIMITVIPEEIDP
# RBBP9 inh: human RBBP9 inhibitors, primary screen, biochemical, fluorescence polarization, FP-Rh probe, HTS. Serine hydrolase RBBP9 (Homo sapiens), O75884. inhibition, % at 7.94 µM. recombinant RBBP9. AID 1515, 2009. 220,000 compounds, 0.2% hits;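 active means inhibition above the campaign mean of all tested compounds plus 3 SD, cut at about 14% in these data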
#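 System: RBBP9 protein / Quantity: 2.5 µM RBBP9 dispensing solution, before mixing / Also added: Serine-hydrolase probe FP-Rh, 375 nM pre-mixing / Dosing: 7.94 µM single dose, 0.794% DMSO / Timing: enzyme-compound preincubation 30 min, then probe labeling 45 min, 25 °C / Signal: FP readout at 525/598 nm / Controls: DMSO-treated enzyme wells and wells lacking RBBP9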
# SIAE primary: human SIAE inhibitors, primary screen, biochemical, fluorescence polarization, FP-Rh probe, 1536-well HTS. Sialate O-acetylesterase (Homo sapiens), Q9HAT2. SIAE FP-Rh probe binding. inhibition, % at 9.66 µM. 370,000 compounds, 0.69% hits. AID 1053197, 2014;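 active means inhibition above a cutoff: mean of compounds within the control limits plus 3 SD of those, cut at about 17% in these data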
# ABHD4 inh: ABHD4 inhibitors, primary screen, biochemical, fluorescence polarization, mouse | (Lyso)-N-acylphosphatidylethanolamine lipase (Mus musculus), Q8VD66 | purified mABHD4, FP-Rh probe fluorescence polarization | inhibition, % at 8.92 µM | 370,000 compounds, 0.54% hits | AID 720543, 2013;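 active means inhibition exceeding the mean over every tested compound plus 3 SD, cut at about 30% in these data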
#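 system = mouse ABHD4 enzyme, wild type | medium = HEPES pH 7.0, NaCl, Pluronic buffer | also added = FP-Rh probe | incubation = Enzyme–compound pre-incubation 45 min, then probe 60 min, both 25 °C | technique = fluorescence polarization, excitation 525 nm, emission 598 nm, BODIPY TMR filters | controls = S159A mutant high control, sample median low control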
# SIAE confirm: human SIAE inhibitors, retest, confirmation, biochemical, fluorescence polarization, FP-Rh probe, triplicate; shares compounds with SIAE primary; SIAE FP-Rh activity-based probe; inhibition, % at 9.66 µM; 2,300 compounds, 13% hits; AID 1117263, 2014;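 active means mean inhibition of the replicates above the hit cutoff set in the primary screen, cut at about 17% in these data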;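 further: inhibitors lower polarization as more probe stays unbound to SIAE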
# A number is an active result; 0 = inactive; - = no result given.
SMILES,HTRA1 inh,RBBP9 inh,SIAE primary,ABHD4 inh,SIAE confirm
O=S(=O)(NC1CCCc2ccccc21)c1cnc[nH]1 (configuration not stated),0,0,26.3,0,0
O=C1CC(Nc2ccccc2)C(=O)N1CCc1ccccc1 (configuration not stated),0,0,0,0,-
CC(Sc1nnc(COc2ccc(Cl)cc2)o1)C(=O)Nc1ccc(N2CCOCC2)cc1 (configuration not stated),0,-,0,0,-
C/C(=N\NC(=O)c1ccncc1)c1cc2ccccc2o1,0,0,0,0,-
CC(C#N)(NC(=O)CN1CCN(S(=O)(=O)c2ccccc2C#N)CC1)C1CC1 (configuration not stated),0,-,20,0,0
CCc1ccc(NC(=O)C(C)Sc2nnc(CN3CCCC3)o2)cc1 (configuration not stated),0,-,18.8,0,0
COc1cc(NC(=O)c2cccs2)c(OC)cc1NC(=O)Cc1ccccc1,0,-,18.8,0,0
CCCC/C=C1/[C@@H](CC)N(Cc2ccc(OC)cc2OC)C2=N[C@@H](c3ccccc3)CC(=O)N21,-,-,0,0,-
CC1=NN(c2cccc([N+](=O)[O-])c2)C(=O)C1,0,0,17,0,0
CC1(C)CC(=O)c2cc(N=C/C(C(=O)c3ccccc3)=C(\O)c3ccccc3)c(=O)oc2C1,0,0,17.2,0,0
O=C(CCCSc1ccccc1)Nc1nc(-c2ccccn2)cs1,0,0,0,0,-
CCOc1cc(N2CCOCC2)c(OCC)cc1NC(=O)c1ccc(NC(C)=O)cc1,0,0,23,0,0
Cc1ccc(C2(C)NC(=O)N(CC(=O)Nc3ccc(N4CCOCC4)cc3N3CCOCC3)C2=O)cc1 (configuration not stated),0,-,19,0,0
COc1ccc(NC(=O)NNC(=O)c2cc3ccccc3cc2O)cc1,0,-,0,0,-
Cc1ccc(N(C)C(=O)c2ccc(CNc3c(N4CCC(C)CC4)c(=O)c3=O)cc2)cc1,0,0,20.1,0,0
CCN1CCN(S(=O)(=O)c2ccc(Cl)c(C(=O)N(C)CCOc3ccc(Cl)cc3)c2)CC1,0,-,20,0,0
Cc1nn(-c2cccc(C(F)(F)F)c2)c(Cl)c1/C=N/Nc1cccc(C(=O)O)c1,0,0,26,0,0
Cc1[nH]c2ccccc2c1/C=N/NC(=S)NC(C)C,0,0,20,0,0
C[C@@H](NC(=O)C[C@H]1CC[C@H]2[C@@H](COc3ccc(NC(=O)Nc4ccccc4)cc3C(=O)N2C)O1)c1ccccc1,-,-,0,0,-
O=C(Nc1ccc(Nc2ccccc2)cc1)c1ccc(Cl)cc1[N+](=O)[O-],-,-,21.0,0,0
COC(=O)[C@]12C[C@H](CC(=O)NCCCN3CCCC3=O)C(=O)N(Cc3ccccc3)C1=C[C@H](COCc1ccccc1)O[C@@H]2C,-,-,0,0,-
O=S(=O)(c1ccc(Cl)c(NC(=S)N/N=C/c2ccc(O)cc2)c1)N1CCOCC1,0,0,18,0,0
O=C1S/C(=C\C=C\c2ccco2)C(=O)N1c1ccc(O)cc1,0,0,0,0,-
COC(=O)[C@]12C[C@H](CC(=O)N3CCN(C(=O)C4CC4)CC3)C(=O)N(Cc3cccc4ccccc34)C1=C[C@H](COCc1ccccc1)O[C@@H]2C,-,-,0,0,-
CCCn1cnc2cc(NCc3cccc(OC)c3O)ccc21,0,0,25,0,0
SMILES,HTRA1 inh,RBBP9 inh,SIAE primary,ABHD4 inh,SIAE confirm
O=C(CC1Nc2ccccc2NC1=O)c1ccccc1 (configuration not stated),-,0,-,-,-
O=C(CSc1nc(O)c(C2CCCCC2)c(=O)[nH]1)NCC1CCCO1 (configuration not stated),0,0,17,0,0
CCc1cccc(NC(=O)Nc2cccs2)c1,0,0,17.2,0,0
CC(=O)NC(c1cccs1)c1cc(F)c2cccnc2c1O (configuration not stated),0,-,0,0,-
CC(=O)Nc1ccc(N=Nc2ccccc2)cc1[N+](=O)[O-],-,-,0,0,-
CC(C)c1ccc(NC(=O)/C(C#N)=C/c2ccncc2)cc1,0,-,18,0,0
CCOc1ccccc1CN1CCNC(=O)C1CC(=O)NCCCn1cccn1 (configuration not stated),0,-,0,0,-
OC(c1ccc(CN2CCCCC2)cc1)c1ncc(-c2ccccc2)[nH]1 (configuration not stated),-,-,24,0,0
CC1CCC2(CCC(=O)N2CCCOC(=O)NC(C)(C)C)CC1 (configuration not stated),-,-,47,0,0
CCOc1ccc(C2C3=C(CC(C)(C)CC3=O)N(CCCOC)C3=C2C(=O)CC(C)(C)C3)cc1OC,0,-,0,0,-
C[C@@H]1[C@@H](O)C[C@@]2(CC(=O)c3ccccc3O2)O[C@H]1c1ccccc1,-,-,0,0,-

# Screening data from PubChem.
